Data as given in publication PMC5538687 (International Journal of Nanomedicine, 2017).
Read-outs that look alike come from different tables or passages of the source.

Experiments:
mouse FAPα protein = target: T1, mouse FAPα protein (Mus musculus, UniProt P97321); experiment: In vitro protease assay with recombinant FAPα; format: biochemical; conditions: 37°C
T1 sequence (P97321 1-761): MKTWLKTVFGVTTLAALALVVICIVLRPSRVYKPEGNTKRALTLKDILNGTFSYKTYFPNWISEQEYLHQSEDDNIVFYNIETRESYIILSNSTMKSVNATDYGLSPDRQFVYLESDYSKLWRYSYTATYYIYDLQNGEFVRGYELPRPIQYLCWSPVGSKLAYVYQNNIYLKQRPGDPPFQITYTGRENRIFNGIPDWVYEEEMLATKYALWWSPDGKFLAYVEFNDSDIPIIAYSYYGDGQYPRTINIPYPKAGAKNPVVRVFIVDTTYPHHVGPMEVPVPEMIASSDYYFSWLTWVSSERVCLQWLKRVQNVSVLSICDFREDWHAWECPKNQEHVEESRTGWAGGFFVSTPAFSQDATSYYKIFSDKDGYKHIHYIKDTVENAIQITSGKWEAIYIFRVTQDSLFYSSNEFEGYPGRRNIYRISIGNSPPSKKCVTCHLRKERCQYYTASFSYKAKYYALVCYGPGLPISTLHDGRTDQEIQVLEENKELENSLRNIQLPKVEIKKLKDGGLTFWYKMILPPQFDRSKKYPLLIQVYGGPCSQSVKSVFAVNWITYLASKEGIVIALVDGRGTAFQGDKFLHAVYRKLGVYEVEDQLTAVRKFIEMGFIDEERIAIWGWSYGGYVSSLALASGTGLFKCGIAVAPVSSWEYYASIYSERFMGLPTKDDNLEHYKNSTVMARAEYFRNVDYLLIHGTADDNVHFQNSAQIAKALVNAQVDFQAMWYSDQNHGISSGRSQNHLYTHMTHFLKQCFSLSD

[1] = system: Eca109 xenograft tumor (FAPα in tumor stroma); format: in vivo, BALB/c-nude mice; conditions: for AUC of ROC curve, ESCC vs healthy mice: 1 hour urine, n=10 per group
Summary of the method: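 BALB/c-nude mice aged 4–6 weeks were given 5×10⁶ Eca109 cells s.c. and grown 4 weeks to tumours of 100–300 mm³. Tumour-bearing and age-matched healthy mice (n=10 each) were co-injected via the tail vein with probe nanoparticles (100 μL PBS; 100 or 10 nM by peptide) plus control peptide at the same level. Urine was collected at set times, with 1 h urine used for diagnosis. It was stored at −80°C, diluted 1:10–10² in PBS/1% BSA, and run by ELISA in at least duplicate. ROC analysis was applied.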

Eca109 xenograft tumor = experiment: In vivo imaging and biodistribution; design: species or system BALB/c-nude mice; conditions: 100 μL, 100 nM by peptide, i.v.; 1 hour postinjection

Substance: Bio-eGvndneeGffsar-K [5-FAM]-GPGPNQC [marker-MNPs]
- Level of cleaved reporter peptides with increasing FAPα concentration (mouse FAPα protein; marker-MNPs 10 nM by peptide, recombinant FAPα 0.1–100 pM, 1 hour, ELISA, n=3 per dose): elevated levels of cleaved reporter peptides were detected by ELISA with increasing concentration of FAPα
- Level of cleaved reporter peptides over time (mouse FAPα protein; marker-MNPs treated with 10 nM FAPα): increased over time
- Sensitivity ([1]; 10 nM group): 90%
- Specificity ([1]; 10 nM group): 97%
- AUC of ROC curve, ESCC vs healthy mice ([1]; 10 nM group): 0.97
- Sensitivity ([1]; 100 nM group): 100%
- Specificity ([1]; 100 nM group): 100%
- AUC of ROC curve, ESCC vs healthy mice ([1]; 100 nM group): 1.0
- Time of peak concentration of cleaved reporter peptide in urine ([1]; 100 nM marker-MNPs i.v., ESCC tumor mice, n=3, ELISA): 60 min
- Time at which urinary cleaved reporter dropped to the bottom line ([1]; 100 nM marker-MNPs i.v., ESCC tumor mice, postinjection): 150 min
- Urine reporter in healthy mice ([1]; 100 nM marker-MNPs i.v., healthy mice, 0–180 min): not detectable
- Ratio of reporter to reporter control, ESCC vs healthy mice ([1]; 1 hour postinjection urine, P<0.0001): significantly higher than in healthy control mice
- In vivo fluorescence imaging of tumor-bearing mice vs control (Eca109 xenograft tumor): strong fluorescent activation in the tumor region and bladder
